Sampled rows, rich in hits. Any-hit rate of the full collection: about 3.9%.
STAT1 act – activators of IFN-gamma induced STAT1 signaling. 200,000 compounds, 2.6% hits. activation (% of control), % at 5.5 µM. NIH 3T3 STAT1-luciferase reporter, luminescence; 100% = IFN-gamma alone, no compound. AID 932;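 active means activation above the screen-wide mean activation plus 3 SD, cut at about 130% in these data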;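 further: raw ratio to IFN-gamma control signal so 100% means no change and 0% no light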
Rad51 HR inh – Rad51 (human) homologous recombination inhibition; inhibition, % at 10 µM; Q06609; hRad51 DNA strand exchange, fluorescence dequenching; 200,000 compounds, 0.085% hits;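 active means inhibition above 40% at the single screening dose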;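 further: 0% = DMSO control wells and 100% = blanks with heterologous ssDNA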
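System: hRad51 filaments on single-stranded DNA; reagent: Fluorescein- and BHQ1-tagged 47-mer duplex; compound dosing: one concentration, 10 µM final; timing: filaments 15 min 37 °C, then compound 30 min; measured by: fluorescein emission 520 nm, excitation 485 nm; benchmarks: per-plate controls and blanks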
APP 5'UTR act – APP 5'UTR luciferase reporter activation; SH-SY5Y APP 5'UTR luciferase reporter, luminescence; zero percent = DMSO vehicle wells; activation, % at 2 µM; 190,000 compounds, 1% hits; AID 1276;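 active means activation above a set limit, based on mean plus 3 SD of controls, cut at about 140% in these data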
FLuc inh counter – inhibits firefly luciferase, flagging false hits in luciferase inhibition screens; ATPLite firefly luciferase biochemical luminescence, 10 min; inhibition, % at 10 µM; 200,000 compounds, 1.5% hits;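 active means inhibition above about 50% when tested at 10 µM, limit read from the data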
Target sequence (P08659 whole entry, looked up): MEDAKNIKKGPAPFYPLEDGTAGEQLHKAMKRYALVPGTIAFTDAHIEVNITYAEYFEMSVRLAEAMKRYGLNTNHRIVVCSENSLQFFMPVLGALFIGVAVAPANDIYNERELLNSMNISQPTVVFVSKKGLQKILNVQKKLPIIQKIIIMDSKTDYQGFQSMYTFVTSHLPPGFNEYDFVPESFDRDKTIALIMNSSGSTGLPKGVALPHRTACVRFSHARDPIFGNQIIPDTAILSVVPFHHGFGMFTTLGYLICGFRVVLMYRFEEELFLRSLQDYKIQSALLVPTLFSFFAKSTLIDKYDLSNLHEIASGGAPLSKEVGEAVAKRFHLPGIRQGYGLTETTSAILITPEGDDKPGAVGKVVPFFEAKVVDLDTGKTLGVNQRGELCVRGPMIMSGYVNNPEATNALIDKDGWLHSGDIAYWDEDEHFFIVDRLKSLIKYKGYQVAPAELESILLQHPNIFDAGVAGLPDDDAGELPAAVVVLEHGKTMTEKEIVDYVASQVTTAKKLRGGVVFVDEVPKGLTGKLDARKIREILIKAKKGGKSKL
NF-kB expr up – NF-kB expression increase, human neuronal cells. NF-kB reporter expression; hits give high values. fold change at 12.5 µM. 190,000 compounds, 1.6% hits. AID 1239; in the data active means fold change above about 3.3
FLuc act counter – firefly luciferase counter-screen for stimulation assays | ATPlite luciferase biochemical, luminescence, 10 min; 0 = ATP-free wells, 1 = DMSO control | activation factor at 10 µM | 200,000 tested, under 10 active | AID 1027;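 active means luciferase activation factor, scaled between plate controls, of at least 2 with compound at 10 µM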
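assay system = Luciferase/luciferin detection reagent, cell-free biochemical luciferase assay | also added = ATP substrate | times = 10 min post-reagent at room temperature | measured by = luminescence from luciferase reaction | measure = luciferase activation, seen as luminescence increase over controls | benchmarks = low control with PBS replacing ATP, high control enzyme plus ATP without compound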
STAT1 act conf – STAT1 activation, confirmation assay; NIH 3T3 STAT1-luciferase reporter, IFN-gamma potentiation, luminescence; 100% = IFN-gamma EC80 alone, no compound; 1,200 compounds, 97% hits; shares compounds with STAT1 act; activation (% of control), % at 5.7 µM; AID 1262;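 active means activation above a set limit carried over from the earlier primary STAT1 screen, cut at about 140% in these data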;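 further: simple ratio to median IFN-gamma plus DMSO wells so 0% means no light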
NFkB act – NF-kappaB activation in STAT1 activator counter-screen. shares compounds with STAT1 act. HEK293T NF-kB luciferase reporter, TNF-alpha stimulated, luminescence; 100% = TNF-alpha with vehicle only. activation (% of control), % at 5.7 µM. 1,200 compounds, 43% hits. AID 1306;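 active means activation above the mean of solvent-only control wells plus 3 SD, set per campaign, cut at about 130% in these data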;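 further: TNF-alpha given at a submaximal dose yielding about 80% of full reporter signal; values are well signal over median control so 100% means no change and 0% no light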
STAT3 act 2 – counter-screen for STAT1 activators: human STAT3 activation. activation (% of control), % at 5.7 µM. U3A cells STAT3-luciferase reporter, IL-6, luminescence; cells lack STAT1; 100 = IL-6 alone, no compound effect. shares compounds with STAT1 act. 1,200 compounds, 46% hits;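 active means activation above the solvent-only control well mean plus 3 SD, set per plate batch, cut at about 110% in these data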;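 further: 0% = no luminescence and 100% = median IL-6 plus DMSO wells; higher means more STAT3 reporter activation so hits are non-selective activators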
* = called active by the depositor; . = no result shown.

SMILES	STAT1 act	Rad51 HR inh	APP 5'UTR act	FLuc inh counter	NF-kB expr up	FLuc act counter	STAT1 act conf	NFkB act	STAT3 act 2
Nc1ccccc1C(=O)OCC(=O)N1CCc2ccccc21	154*	.	13	28	2.2	0.7	168*	116	97
Cc1cccc(-n2c(/C=C/c3ccc([N+](=O)[O-])o3)nc3ccccc3c2=O)c1	100	-84	.	-5	1	1.1	.	.	.
O=c1c2ccccc2nc(/C=C/c2ccc([N+](=O)[O-])o2)n1-c1ccc(O)cc1	326*	-8	-80	-6	1.6	1.1	175*	154*	101
CC(=O)Nc1ccccc1C(=O)OCC(=O)c1ccc2c(c1)OCCO2	175*	7	77	82*	0.63	0.2	203*	120	116*
CN1CCN(S(=O)(=O)c2cnc(Cl)c(Br)c2)CC1	92	-5	3	-3	1.4	1	.	.	.
C=C1[C@@H](OC(C)=O)[C@]23C[C@@H]1[C@@H](OC(C)=O)CC2[C@]12C4C[C@H]3[C@H]1N(CC)C[C@]4(C)CC[C@@H]2O (stereo partly specified)	.	-2	.	.	.	.	.	.	.
CC(=O)Nc1ccccc1C(=O)OCc1ccc(F)cc1	175*	1	6	-10	0.97	1.1	125	109	97

Screening results from PubChem.
